In data set [1] the target is Human immunodeficiency virus type 1 reverse transcriptase (Human immunodeficiency virus 1) (UniProt Q72547). Briefly: Selectivity, ratio of Kpol to Kd for TTP to Kpol to Kd for compound at HIV1 reverse transcriptase. In outline:
(§1)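 Pre-steady-state rapid quench with purified WT HIV-1 RT. Quenched with 0.5 M EDTA between 10 ms and 30 min. Products resolved on 7 M urea-16% polyacrylamide gels. Gives kpol and Kd; selectivity = (kpol/Kd)dNTP/(kpol/Kd)NRTI-TP. At least three independent experiments, mean ± SD.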

Data set [2] has the same target. Nature of the data set: Activity at HIV1 reverse transcriptase measured after 30 mins. In outline: as §1
In data set [3] the target is Human immunodeficiency virus type 1 reverse transcriptase (Human immunodeficiency virus 1, UniProt Q72547). Nature of the data set: Binding affinity to HIV1 reverse transcriptase. In outline:
as §1

Data set [4] concerns the target Human immunodeficiency virus type 1 reverse transcriptase (Human immunodeficiency virus 1) (UniProt Q72547). Nature of the data set: Ratio of Kpol to Kd for HIV1 reverse transcriptase. In outline: as §1
For data set [5], the system named is Human immunodeficiency virus 1. Nature of the data set: Antiviral activity against HIV1 infected in human HeLa P4/R5 cells assessed as inhibition of viral replication. Type of data set: functional, organism-based. The settings on record: Human immunodeficiency virus 1, HeLa. In outline:
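Single-cycle assay in P4/R5 HeLa cells carrying an HIV LTR-driven, Tat-activated β-galactosidase gene. Cells kept in phenol red-free DMEM with 10% FBS and 0.5 μg/ml puromycin. Virus stock titred on these cells by threefold endpoint dilution (Reed-Muench). At least three independent experiments.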

The subject of data set [6] is Human immunodeficiency virus 1. Briefly: Antiviral activity against HIV1 infected in human MT2 cells assessed as inhibition of viral replication. Type of data set: functional, organism-based. The settings on record: Human immunodeficiency virus 1, MT2.
Data set [7] concerns Human immunodeficiency virus 1. Nature of the data set: Antiviral activity against HIV1 infected in human PBMC assessed as inhibition of viral replication. The data set is classed as functional, organism-based. In outline: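 PBMC from healthy seronegative donors, isolated on a Ficoll-Hypaque gradient and stimulated with PHA for 2-3 days before infection. At least three independent experiments.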

Data set [8] concerns the target Human immunodeficiency virus type 1 reverse transcriptase (Human immunodeficiency virus 1) (UniProt Q72547). Briefly: Selectivity, ratio of Kpol to Kd for dCTP to Kpol to Kd for compound at HIV1 reverse transcriptase. In outline:
as §1

Data set [9] in a line: Half life in PHA-stimulated human PBMC after 12 hrs by LC-MS analysis. The data set is classed as ADME, cell-based.
The target of data set [10] is Human immunodeficiency virus type 1 reverse transcriptase (Human immunodeficiency virus 1) (UniProt Q72547). Nature of the data set: Selectivity, ratio of Kpol to Kd for dGTP to Kpol to Kd for compound at HIV1 reverse transcriptase. In outline: as §1
For data set [11] the target is unchanged. Briefly: Selectivity, ratio of Kpol to Kd for dATP to Kpol to Kd for compound at HIV1 reverse transcriptase. In outline:
as §1

Data set [12] concerns Human immunodeficiency virus 1. Nature of the data set: Antiviral activity against HIV1 harboring reverse transcriptase K65R mutant infected in human HeLa P4/R5 cells assessed as inhibition of viral replication. Type of data set: functional, organism-based. The conditions noted are these: Human immunodeficiency virus 1, HeLa. In outline:
(§2)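 Single-replication-cycle assay in P4/R5 cells: HeLa stably carrying a Tat-activated β-galactosidase gene under an HIV LTR promoter, grown in phenol red-free DMEM with 10% FBS and 0.5 μg/ml puromycin. Virus stocks were titred in P4/R5 cells by threefold endpoint dilution (Reed–Muench).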

Data set [13] concerns Human immunodeficiency virus 1. Briefly: Antiviral activity against HIV1 harboring reverse transcriptase L74V mutant infected in human HeLa P4/R5 cells assessed as inhibition of viral replication. The data set is classed as functional, organism-based. The settings on record: Human immunodeficiency virus 1, HeLa. In outline: as §2
For data set [14], the system named is Human immunodeficiency virus 1. Nature of the data set: Antiviral activity against HIV1 harboring reverse transcriptase M184V mutant infected in human HeLa P4/R5 cells assessed as inhibition of viral replication. Type of data set: functional, organism-based. The settings on record: Human immunodeficiency virus 1, HeLa. In outline:
as §2

Data set [15] concerns Human immunodeficiency virus 1. Briefly: Ratio of IC50 for HIV1 harboring reverse transcriptase K65R mutant infected in human HeLa P4/R5 cells to wild type HIV1 infected in human HeLa P4/R5 cells. Type of data set: functional. In outline:
as §2

Data set [16] relates to Human immunodeficiency virus 1. Nature of the data set: Ratio of IC50 for HIV1 harboring reverse transcriptase L74V mutant infected in human HeLa P4/R5 cells to wild type HIV1 infected in human HeLa P4/R5 cells. The data set is classed as functional. In outline: as §2
Data set [17] concerns Human immunodeficiency virus 1. Briefly: Ratio of IC50 for HIV1 harboring reverse transcriptase M184V mutant infected in human HeLa P4/R5 cells to wild type HIV1 infected in human HeLa P4/R5 cells. The data set is classed as functional. In outline:
as §2

pIC50, pKd: −log10 of the molar value.

Broadly, the pKd is the Kd on a negative log10 scale, so that one unit is a factor of ten. Usually pIC50 stands for the IC50 on a negative log10 scale, so that one unit is a factor of ten. The half-life is how long it takes for the measured level to halve. Low readings indicate rapid decline, high ones slow decline.

As for `Cc1cn([C@H]2C=C[C@@H](COP(=O)(O)OP(=O)(O)OP(=O)(O)O)O2)c(=O)[nH]c1=O` [STAVUDINE TRIPHOSPHATE], the Selectivity ratio in data set [1] was determined as 2.6. In addition, the Activity in data set [2] came to 4.3 s⁻¹. For the same molecule, in [3], the pKd is 5.57. The Ratio in data set [4] came out at 1.6 µM⁻¹ s⁻¹.
As for `Cc1cn([C@H]2C=C[C@@H](CO)O2)c(=O)[nH]c1=O` [STAVUDINE], the negative logarithm of the IC50 (pIC50) is 5.24 in data set [5], 5.72 in data set [6] and 7.00 in [7].
`Nc1ccn([C@H]2CC[C@@H](COP(=O)(O)OP(=O)(O)OP(=O)(O)O)O2)c(=O)n1` [DDCTP]: the Selectivity ratio in data set [8] was 6.7. In addition, the Activity in data set [2] came out at 0.4 s⁻¹. The molecule further had a pKd in data set [3] of 5.57. In [4], the Ratio is 0.2 µM⁻¹ s⁻¹.
`[N-]=[N+]=N[C@H]1C[C@H](n2cnc3c(=O)[nH]c(N)nc32)O[C@@H]1COP(=O)(O)OP(=O)(O)OP(=O)(O)O` gave a half-life in data set [9] of 8.9 h. Also, in data set [10], the Selectivity ratio was 1.1. In data set [2], the Activity amounted to 4.8 s⁻¹. Moreover, in [3], the pKd is 5.55. Besides, the Ratio in data set [4] worked out at 1.7 µM⁻¹ s⁻¹.
In the case of `Nc1ncnc2c1ncn2[C@H]1CC[C@@H](COP(=O)(O)OP(=O)(O)OP(=O)(O)O)O1` [DDA-TRIPHOSPHATE], the Activity in data set [2] was found to be 5.4 s⁻¹. In addition, the pKd in data set [3] was 5.28. Further, the Ratio in data set [4] turned out to be 1 µM⁻¹ s⁻¹. Besides, the Selectivity ratio in [11] was 7.5.
For `Nc1nc(=O)c2ncn([C@H]3C=C[C@@H](COP(=O)(O)OP(=O)(O)OP(=O)(O)O)C3)c2[nH]1` (single isomer, unassigned) [CARBOVIR 5'-TRIPHOSPHATE, (-)-], the Selectivity ratio in [10] came out at 11.2. In data set [2], this molecule displayed an Activity of 0.6 s⁻¹. For the same molecule, the negative logarithm of the Kd (pKd) in data set [3] was 5.40. In [4], the Ratio came out at 0.16 µM⁻¹ s⁻¹.
Take `O=c1[nH]cnc2c1ncn2[C@H]1CC[C@@H](CO)O1` [DIDANOSINE]: the pIC50 in data set [5] is 5.64; in data set [6], 6.31; in [7] it was 7.00; in data set [12], 5.20; in data set [13] it was 5.08; in data set [14], 5.34. In addition, the “Ratio IC50” value in data set [15] was determined as 2.7; in data set [16] it was 3.6; in data set [17] it was 2.
With `[N-]=[N+]=N[C@H]1C[C@H](n2cnc3c(N)ncnc32)O[C@@H]1COP(=O)(O)OP(=O)(O)OP(=O)(O)O`, the Activity in [2] was found to be 23.2 s⁻¹. In addition, in [3], the negative-log Kd (pKd) is 5.64. For the same molecule, the Ratio in data set [4] is 10.2 µM⁻¹ s⁻¹. For the same molecule, in [11], the Selectivity ratio worked out at 0.7.
The matching figures for `C[C@H](Cn1cnc2c(N)ncnc21)OCP(=O)(O)OP(=O)(O)OP(=O)(O)O`: 6.2 s⁻¹, 5.37, 1.4 µM⁻¹ s⁻¹ and 5.3.
On to `CC(C)OC(=O)OCOP(=O)(CO[C@H](C)Cn1cnc2c(N)ncnc21)OCOC(=O)OC(C)C.O=C(O)/C=C/C(=O)O` [TENOFOVIR DISOPROXIL FUMARATE], for which the pIC50 in data set [5] was 5.33; in data set [6], 6.27; in data set [7], 7.85; in [12] it was 4.94. In addition, the “Ratio IC50” value in data set [15] is recorded as 2.5.

Values taken from ChEMBL document CHEMBL1671666, “Anti-human immunodeficiency virus activity, cross-resistance, cytotoxicity, and intracellular pharmacology of the 3'-azido-2',3'-dideoxypurine nucleosides” (Antimicrob Agents Chemother, 2009).
